Assay results reported in ChEMBL document CHEMBL1125274, “Persistent binding of fatty acyl derivatives of naltrexamine to opioid receptors” (J Med Chem, 1991).

Experiments:
[1] = molecular target: T1, Opioid receptor (Mus musculus) (UniProt P42866+P32300+P33534); experiment: Binding to mouse brain membranes expressed as percentage of Opioid receptors occupancy determined from difference in specific binding of [3H]dihydromorphine obtained after 10 wash procedures; settings: Membrane
Procedure, shortened: (§1)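 Male mouse brain (minus cerebellum) membranes in pH 7.4 Hepes buffer are exposed to ligand for 30 min at 25 °C, then centrifuged and washed 10 times (resuspended in Hepes, 10 min at 37 °C, recentrifuged). Pellets are labelled with 2 nM final [3H]dihydromorphine for 20 min at 25 °C; 1 µM naltrexone defines nonspecific binding. Occupancy is the loss of specific binding versus a ligand-free control treated identically, counted by scintillation. Mean ± SD of triplicates.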

[2] = molecular target: T1, Opioid receptor (Mus musculus); experiment: (§2) Inhibition of [3H]dihydromorphine binding to mouse brain membranes as percentage of Opioid receptor occupancy
[3] = molecular target: T1, Opioid receptor (Mus musculus); experiment: as §2; remark: listed apart in the source
[4] = molecular target: T1, Opioid receptor (Mus musculus); experiment: Binding to mouse brain membranes expressed as percentage of Opioid receptors occupancy determined from difference in specific binding of [3H]dihydromorphine obtained prewashed.; settings: Membrane
Procedure, shortened: (§3)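 Applies to membranes washed before ligand exposure. Mouse brain membranes in Hepes buffer pH 7.4 are incubated with ligand for 30 min at 25 °C. Occupancy is taken from the reduction in specific binding of [3H]dihydromorphine (2 nM final, 20 min at 25 °C; nonspecific binding with 1 µM naltrexone) versus a ligand-free control. Mean ± SD of triplicates.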

[5] = molecular target: T1, Opioid receptor (Mus musculus); experiment: Binding to mouse brain membranes expressed as percentage of receptor occupancy determined from difference in specific binding of [3H]dihydromorphine obtained after 3 wash procedures.; settings: Membrane
Procedure, shortened: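 Mouse forebrain membranes in Hepes buffer, pH 7.4, are incubated with ligand for 30 min at 25 °C, then given 3 wash cycles, each a 10 min resuspension at 37 °C followed by centrifugation. Residual occupancy is measured with 2 nM [3H]dihydromorphine (20 min, 25 °C; nonspecific binding with 1 µM naltrexone) as the drop in specific binding relative to a washed control without ligand. Mean ± SD, triplicate.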

[6] = molecular target: T1, Opioid receptor (Mus musculus); experiment: Binding to mouse brain membranes expressed as percentage of receptor occupancy determined from difference in specific binding of [3H]dihydromorphine obtained after 5 wash procedures.; settings: Membrane
Procedure, shortened: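 Ligand pretreatment of male mouse brain membranes runs 30 min at 25 °C, followed by 5 washes in Hepes buffer pH 7.4 (10 min at 37 °C each, then recentrifuged). Specific binding of 2 nM [3H]dihydromorphine (20 min at 25 °C, minus binding with 1 µM naltrexone) is compared with an identically washed ligand-free control to give percent occupancy. Triplicate, mean ± SD.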

[7] = molecular target: T1, Opioid receptor (Mus musculus); experiment: Binding to mouse brain membranes expressed as percentage of receptor occupancy determined from difference in specific binding of [3H]dihydromorphine obtained after 10 wash procedures.; settings: Membrane; procedure, shortened: as §1
[8] = molecular target: T1, Opioid receptor (Mus musculus); experiment: Binding to mouse brain membranes expressed as percentage of receptor occupancy determined from difference in specific binding of [3H]dihydromorphine obtained prewashed.; settings: Membrane; procedure, shortened: as §3

T1 sequence (P32300 whole entry, looked up): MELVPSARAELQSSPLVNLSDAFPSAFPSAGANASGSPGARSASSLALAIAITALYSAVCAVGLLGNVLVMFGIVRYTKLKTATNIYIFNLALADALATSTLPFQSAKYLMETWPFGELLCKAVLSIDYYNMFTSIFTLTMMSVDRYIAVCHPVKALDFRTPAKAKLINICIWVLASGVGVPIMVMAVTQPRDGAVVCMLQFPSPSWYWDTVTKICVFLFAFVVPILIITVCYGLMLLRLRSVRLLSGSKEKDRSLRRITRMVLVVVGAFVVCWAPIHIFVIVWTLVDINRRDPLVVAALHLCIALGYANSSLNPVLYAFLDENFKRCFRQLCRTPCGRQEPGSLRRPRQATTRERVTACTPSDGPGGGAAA
T1 sequence (P33534 whole entry, looked up): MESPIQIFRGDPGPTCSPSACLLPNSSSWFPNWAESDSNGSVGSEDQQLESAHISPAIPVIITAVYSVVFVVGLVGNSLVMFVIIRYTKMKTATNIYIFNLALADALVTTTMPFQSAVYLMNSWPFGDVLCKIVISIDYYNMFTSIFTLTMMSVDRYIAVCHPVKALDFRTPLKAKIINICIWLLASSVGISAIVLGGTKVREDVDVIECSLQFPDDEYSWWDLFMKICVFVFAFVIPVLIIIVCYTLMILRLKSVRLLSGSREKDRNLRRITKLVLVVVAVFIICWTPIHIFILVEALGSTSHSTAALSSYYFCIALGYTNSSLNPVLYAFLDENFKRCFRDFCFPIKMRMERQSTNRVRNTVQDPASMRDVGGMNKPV
T1 sequence (P42866 whole entry, looked up): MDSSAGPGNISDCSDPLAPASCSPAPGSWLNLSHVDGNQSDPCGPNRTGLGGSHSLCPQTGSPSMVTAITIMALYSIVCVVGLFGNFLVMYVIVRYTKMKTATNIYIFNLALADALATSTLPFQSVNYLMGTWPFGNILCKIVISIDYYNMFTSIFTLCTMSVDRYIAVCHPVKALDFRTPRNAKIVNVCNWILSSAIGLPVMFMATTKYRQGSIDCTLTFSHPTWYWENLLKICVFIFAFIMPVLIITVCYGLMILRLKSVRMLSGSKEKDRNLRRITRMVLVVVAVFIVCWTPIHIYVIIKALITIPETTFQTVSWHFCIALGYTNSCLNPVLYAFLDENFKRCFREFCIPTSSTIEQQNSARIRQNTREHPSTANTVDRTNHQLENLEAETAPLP

Row | SMILES | Receptor occupancy [1] | Receptor occupancy [2] | Receptor occupancy [3] | Receptor occupancy [4] | Receptor occupancy [5] | Receptor occupancy [6] | Receptor occupancy [7] | Receptor occupancy [8]
1 | CCCCC/C=C/C/C=C/CCCCCCCC(=O)N[C@H]1CC[C@@]2(O)[C@H]3Cc4ccc(O)c5c4[C@@]2(CCN3CC2CC2)[C@H]1O5 | 46% | 93% | 93% | 73% |  |  |  | 
2 | CCCCCCCC/C=C/CCCCCCCC(=O)N[C@@H]1CC[C@@]2(O)[C@H]3Cc4ccc(O)c5c4[C@@]2(CCN3CC2CC2)[C@H]1O5 | 32% | 95% | 93% | 64% |  |  |  | 
3 | CC/C=C/C/C=C/C/C=C/CCCCCCCC(=O)NN[C@@H]1CC[C@@]2(O)[C@H]3Cc4ccc(O)c5c4[C@@]2(CCN3CC2CC2)[C@H]1O5 | 38% | 93% | 46% |  |  |  |  | 
4 | CCCCCCCCCCCCCCCC(=O)N[C@@H]1CC[C@@]2(O)[C@H]3Cc4ccc(O)c5c4[C@@]2(CCN3CC2CC2)[C@H]1O5 | 2% | 93% | 58% | 38% |  |  |  | 
5 | CCCCC/C=C/C/C=C/CCCCCCCC(=O)N[C@@H]1CC[C@@]2(O)[C@H]3Cc4ccc(O)c5c4[C@@]2(CCN3CC2CC2)[C@H]1O5 | 53% | 94% | 96% | 84% |  |  |  | 
6 | CC(=O)N[C@H]1CC[C@@]2(O)[C@H]3Cc4ccc(O)c5c4[C@@]2(CCN3CC2CC2)[C@H]1O5 |  |  |  |  | 2% |  |  | 
7 | CCCCCCCC/C=C/CCCCCCCC(=O)N[C@H]1CC[C@@]2(O)[C@H]3Cc4ccc(O)c5c4[C@@]2(CCN3CC2CC2)[C@H]1O5 | 21% | 98% | 54% | 42% |  |  |  | 
8 | CC(=O)N[C@@H]1CC[C@@]2(O)[C@H]3Cc4ccc(O)c5c4[C@@]2(CCN3CC2CC2)[C@H]1O5 |  |  |  |  | 4% |  |  | 
9 | Oc1ccc2c3c1O[C@H]1/C(=N\N=C4/CC[C@@]5(O)[C@H]6Cc7ccc(O)c8c7[C@@]5(CCN6CC5CC5)[C@H]4O8)CC[C@@]4(O)[C@@H](C2)N(CC2CC2)CC[C@]314 |  |  |  |  | 35% | -1% | 2% | 
10 | CCCCCCCCCCCCCCCC(=O)NN[C@@H]1CC[C@@]2(O)[C@H]3Cc4ccc(O)c5c4[C@@]2(CCN3CC2CC2)[C@H]1O5 |  | 33% | 2% |  |  |  |  | 
11 | CCCCCCCCCCCCCCCC(=O)N[C@H]1CC[C@@]2(O)[C@H]3Cc4ccc(O)c5c4[C@@]2(CCN3CC2CC2)[C@H]1O5 |  |  |  |  | 85% | 35% | 3% | 24%
12 | CCCCCCCCCCCCCCCCCC(=O)NN[C@@H]1CC[C@@]2(O)[C@H]3Cc4ccc(O)c5c4[C@@]2(CCN3CC2CC2)[C@H]1O5 |  | 38% | 4% |  |  |  |  | 
13 | CCCCCCCCCCCCCCCCCC(=O)N[C@H]1CC[C@@]2(O)[C@H]3Cc4ccc(O)c5c4[C@@]2(CCN3CC2CC2)[C@H]1O5 | 6% | 77% | 42% | 18% |  |  |  | 
14 | CC/C=C/C/C=C/C/C=C/CCCCCCCC(=O)N[C@H]1CC[C@@]2(O)[C@H]3Cc4ccc(O)c5c4[C@@]2(CCN3CC2CC2)[C@H]1O5 | 84% | 94% | 89% | 69% |  |  |  | 
15 | CCCCCCCCCCCCCCCCCC(=O)N[C@@H]1CC[C@@]2(O)[C@H]3Cc4ccc(O)c5c4[C@@]2(CCN3CC2CC2)[C@H]1O5 | 2% | 89% | 48% | 34% |  |  |  | 
16 | CC/C=C/C/C=C/C/C=C/CCCCCCCC(=O)N[C@@H]1CC[C@@]2(O)[C@H]3Cc4ccc(O)c5c4[C@@]2(CCN3CC2CC2)[C@H]1O5 | 86% | 92% | 95% | 85% |  |  |  | 
